# Bioassay records from PubChem BioAssay.
# GPR7 antagonist: antagonists of human GPR7 (neuropeptides B/W receptor 1); GPR7-expressing cells, fluorescence antagonist assay; inhibition, % at 4.4 µM; 290,000 compounds, 1.1% hits; AID 1861; in the data active = inhibition above about 16%, passing the limit was not always enough;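 note: cells stimulated with the agonist NPW; 0% = agonist with vehicle and 100% = vehicle without agonist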
# TAAR1 antagonist: antagonists of human TAAR1; Q96RJ0; CHO RD-HGA16 TAAR1, Fluo-8 calcium fluorescence, antagonist; inhibition, % at 3 µM; 360,000 compounds, 1.5% hits; AID 624466;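 active = inhibition above a per-plate cutoff, the mean inhibition of test compounds on that plate plus 3 SD, cut at about 49% in these data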;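 note: 0% = DMSO plus EC80 beta-PEA response and 100% = DMSO alone without agonist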
#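 Assay system: CHO-derived RD-HGA16 cells stably expressing human TAAR1 plus Gα16. Timing: 140 s kinetic read after compound, 140 s after agonist. Technique: kinetic Fluo-8 calcium fluorescence measurement. Measure: % inhibition of agonist calcium response.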
# TAAR1 ag: agonists of human TAAR1; 360,000 compounds, 0.99% hits; CHO RD-HGA16 TAAR1, Fluo-8 calcium fluorescence; vehicle wells 0%, saturating PEA agonist 100%; AID 624467; Q96RJ0; activation, % at 3 µM;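 active = activation above the mean activation of all test compounds in the run plus 3 SD, cut at about 38% in these data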
#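 System: CHO RD-HGA16 cells carrying human TAAR1 plus Gα16; Incubation: 17-24 h seeding, 75 min 37 °C dye, 30 min RT; Measured by: Fluo-8 fluorescence, 5 s baseline then 140 s kinetic read; Control set: DMSO and PEA EC100; Replication: single well for each compound.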
# CHO parental Ca: counter-screen: ATP calcium response change in parental CHO cells; parental CHO-K1, ATP-induced calcium, Fluo-8 fluorescence; 330,000 compounds, 0.63% hits; inhibition, % at 5.6 µM;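 active = inhibition above that plate's mean sample inhibition plus 3 SD, cut at about 26% in these data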;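 note: 0% = ATP-challenged DMSO wells and 100% = DMSO wells without ATP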
#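 test system = CHO parental line | reagent = ATP stimulus | measured by = intracellular calcium via Fluo-8 no-wash fluorescent dye | control set = ATP and no-ATP DMSO wells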
# OX1R antag-1: OX1R (human) antagonism; O43613; OX1R-expressing cells, FRET antagonist read-out; inhibition, % at 6.6 µM; 330,000 compounds, 1.8% hits; AID 485270; in the data active = inhibition mostly above about 38%, no sharp cut-off; inactive = mostly below about 40%;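 note: 0% = agonist challenge alone and 100% = reference antagonist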
# Target sequence (O43613 whole entry, looked up): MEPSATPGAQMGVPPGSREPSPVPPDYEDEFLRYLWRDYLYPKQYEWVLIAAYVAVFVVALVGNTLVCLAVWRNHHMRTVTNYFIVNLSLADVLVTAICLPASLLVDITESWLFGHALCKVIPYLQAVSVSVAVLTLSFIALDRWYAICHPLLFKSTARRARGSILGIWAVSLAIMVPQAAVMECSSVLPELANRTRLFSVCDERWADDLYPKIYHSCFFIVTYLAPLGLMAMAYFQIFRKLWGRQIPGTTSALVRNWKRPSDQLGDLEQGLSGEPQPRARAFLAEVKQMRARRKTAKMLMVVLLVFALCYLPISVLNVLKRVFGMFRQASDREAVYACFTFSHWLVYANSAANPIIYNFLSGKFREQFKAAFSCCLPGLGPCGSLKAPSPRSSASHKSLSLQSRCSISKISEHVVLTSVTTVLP
# OX1R antag-2: human HCRTR1 antagonism; 330,000 compounds, 0.43% hits; CHO/OX1R cells, Fluo-8 calcium fluorescence, orexin A; AID 434989; inhibition, % at 5 µM; O43613;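 active = inhibition above its plate's threshold, mean inhibition of all tested compounds on the plate plus 3 SD, cut at about 37% in these data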;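 note: 0% = orexin A challenge wells and 100% = SB-334867-A antagonist wells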
# TAAR1 nonsel count: counter-screen for TAAR1 antagonists: nonselective antagonists; 2,400 compounds, 77% hits; shares compounds with TAAR1 antagonist; counterscreen cell line, calcium fluorescence, antagonist mode; inhibition, % at 3 µM; in the data active = inhibition above about 22%;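 note: CHO-Ga16 host cells stimulated with ATP at an EC80 level; 0% = agonist EC80 plus vehicle and 100% = vehicle without agonist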
# TAAR1 ant conf: human TAAR1 antagonism, confirmed. inhibition, % at 3 µM. 2,400 compounds, 40% hits. AID 651785. shares compounds with TAAR1 antagonist. TAAR1-expressing cells, fluorescence antagonist read-out; in the data active = inhibition above about 49%;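 note: CHO-Ga16 host cells challenged with agonist PEA near its EC80; 0% = agonist at EC80 plus vehicle and 100% = vehicle with no agonist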
# Ga16 nonsel ag: nonselective Ga16 agonism, counter-screen; activation, % at 3 µM; 2,400 compounds, 18% hits; Ga16-expressing cells, calcium fluorescence, agonist counterscreen; AID 651953; shares compounds with TAAR1 antagonist; in the data active = activation above about 12%;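 note: 0% = vehicle wells and 100% = saturating stimulus response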
# TAAR1 ag count: activates human TAAR1 in antagonist counter-screen | shares compounds with TAAR1 antagonist | hTAAR1 cell line, fluorescence activation, agonist mode | activation, % at 3 µM | 2,400 compounds, 2% hits; in the data active = activation above about 37%;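 note: CHO cells stably expressing TAAR1 with calcium dye readout; 0% = DMSO vehicle and 100% = full agonist response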
# Active calls of the source: *; / = no result given. Compounds with a hit are over-represented: about 4.5% of the library has one in this group of screens.
SMILES,GPR7 antagonist,TAAR1 antagonist,TAAR1 ag,CHO parental Ca,OX1R antag-1,OX1R antag-2,TAAR1 nonsel count,TAAR1 ant conf,Ga16 nonsel ag,TAAR1 ag count
COc1ccc(COc2cc(-c3cccc(OC)c3)nc3ccc(NC(=O)c4ccc(Cl)cc4)cc23)cc1,-6,26,8,8,21,-20,/,/,/,/
CNC(=O)c1ccccc1C1(O)c2ccccc2CCc2ccccc21,/,-19,1,/,/,/,/,/,/,/
NNc1nc(Nc2ccc([N+](=O)[O-])cc2)nc(N2CCCCCC2)n1,-6,-19,5,-17,14,-28,/,/,/,/
N#CCCN(C(=O)COC(=O)C1CCN(S(=O)(=O)c2ccccc2C(F)(F)F)CC1)c1ccccc1,/,-11,8,/,/,/,/,/,/,/
CCOc1ccc(S(=O)(=O)Nc2cccc(C(=O)N3CCN(c4ccccn4)CC3)c2)cc1,/,52*,11,/,/,/,31*,49*,16*,15
CC(C)(C)c1nnc(N/N=C/c2ccccc2)n(N)c1=O,-1,59*,13,-15,3,-31,30*,52*,9,5
COc1cccc(N2CC(C(=O)Nc3c(C(N)=O)oc4ccccc34)CC2=O)c1 (stereo not drawn),/,-9,5,-19,21,-14,/,/,/,/
NC(=O)c1nsc(C(=O)N(c2ccccc2)C(C(=O)NCC2CCCO2)c2ccc(F)cc2)c1N (stereo not drawn),-8,51*,14,-19,16,-28,20,39,9,13
O=C(Nc1cccnc1)c1ccc(COc2ccccc2Br)cc1,5,79*,9,-7,1,-22,15,60*,6,9
COc1ccc(-n2nc(C(=O)NCC(=O)Nc3cc(OC)c(OC)c(OC)c3)c3ccccc3c2=O)cc1,-11,58*,18,-11,30,-25,28*,51*,7,8
CCCCCOc1ccc(/C(C)=N/NC2=NCCN2)cc1,-4,-11,18,-5,11,-10,/,/,/,/
CCOC(=O)c1cc(NC(=O)Cc2ccc(S(=O)(=O)N3CCOCC3)s2)cc(C(=O)OCC)c1,/,76*,12,-9,25,0,29*,45,11,11
COc1cccc(C(=O)Nc2ccc(C(=O)c3ccccc3)cc2)c1,8,67*,7,9,40,19,32*,41,8,2
Cc1ccc(S(=O)(=O)N2CCOCC2)cc1NC(=O)COc1ccc(C(=O)c2ccccc2)cc1,/,82*,23,4,12,20,37*,59*,14*,13
CN(Cc1ccccc1)C(=O)c1ccc(NC(=O)C2CCN(C(=O)OC(C)(C)C)CC2)cc1,/,60*,23,13,18,42,47*,43,14*,14
COc1cc(/C=N/NC(=O)c2ccncc2)ccc1O,-3,-22,9,-4,21,-2,/,/,/,/
CN(C)S(=O)(=O)n1cc(/C=C(\NC(=O)c2ccccc2Cl)C(=O)NCCCn2ccnc2)c2ccccc21,-2,55*,8,-32,11,-29,17,31,7,3
NC(COCc1ccccc1)c1csc(Nc2ccc(C(F)(F)F)cn2)n1 (stereo not drawn),/,3,36,/,/,/,/,/,/,/
Cc1ccc(S(=O)(=O)N2C[C@H]3C(=O)C[C@@H](c4ccc(Cl)cc4)N(S(=O)(=O)c4ccc(C)cc4)[C@H]3C[C@H]2c2cccc3ccccc23)cc1,/,-14,1,/,/,/,/,/,/,/
